pIC50: −log10 of the molar value. ≈ marks a conversion by molar mass, not a printed value. Blank lines part the entries; values can stand above or below the compound they belong to. Calls of active or inactive are those of the source. No cut-off for these calls is given here.
How the values were obtained:
[1] = Clearance in rat blood at 1 mg/kg, iv and 3 mg/kg, po; format: ADME, organism-based
In short: (§1)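 Cross-species pharmacokinetics (rat, dog, monkey), n = 3 per species. Parameters were derived from 1 mg/kg iv or 3 mg/kg po profiles: blood clearance, Vss, half-life and oral bioavailability.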

[2] = Volume of distribution at steady state in rat at 1 mg/kg, iv and 3 mg/kg, po; format: ADME, organism-based; conditions: in vivo, read-out: Vdss; in short: as §1
[3] = Half life in rat at 1 mg/kg, iv and 3 mg/kg, po; format: ADME, organism-based; conditions: in vivo; in short: as §1
[4] = Oral bioavailability in rat at 1 mg/kg, iv and 3 mg/kg, po; format: ADME, organism-based; conditions: in vivo; in short: as §1
[5] = Clearance in dog blood at 1 mg/kg, iv and 3 mg/kg, po; format: ADME, organism-based, Canis lupus familiaris; in short: as §1
[6] = Volume of distribution at steady state in dog at 1 mg/kg, iv and 3 mg/kg, po; format: ADME, organism-based, Canis lupus familiaris; conditions: in vivo, read-out: Vdss; in short: as §1
[7] = Half life in dog at 1 mg/kg, iv and 3 mg/kg, po; format: ADME, organism-based, Canis lupus familiaris; conditions: in vivo; in short: as §1
[8] = Oral bioavailability in dog at 1 mg/kg, iv and 3 mg/kg, po; format: ADME, organism-based, Canis lupus familiaris; conditions: in vivo; in short: as §1
[9] = Clearance in monkey blood at 1 mg/kg, iv and 3 mg/kg, po; format: ADME, organism-based, Macaca mulatta; conditions: rhesus monkey; in short: as §1
[10] = Volume of distribution at steady state in monkey at 1 mg/kg, iv and 3 mg/kg, po; format: ADME, organism-based, Macaca mulatta; conditions: rhesus monkey, in vivo, read-out: Vdss; in short: as §1
[11] = Half life in monkey at 1 mg/kg, iv and 3 mg/kg, po; format: ADME, organism-based, Macaca mulatta; conditions: rhesus monkey, in vivo; in short: as §1
[12] = Oral bioavailability in monkey at 1 mg/kg, iv and 3 mg/kg, po; format: ADME, organism-based, Macaca mulatta; conditions: rhesus monkey, in vivo; in short: as §1
P2X purinoceptor 7 [13] = target: T1, P2X purinoceptor 7 (Homo sapiens, UniProt Q99572); experiment: Antagonist activity at human recombinant P2X7 receptor expressed in HEK293 cells by ethidium accumulation assay; format: functional, cell-based
T1 sequence (Q99572 whole entry): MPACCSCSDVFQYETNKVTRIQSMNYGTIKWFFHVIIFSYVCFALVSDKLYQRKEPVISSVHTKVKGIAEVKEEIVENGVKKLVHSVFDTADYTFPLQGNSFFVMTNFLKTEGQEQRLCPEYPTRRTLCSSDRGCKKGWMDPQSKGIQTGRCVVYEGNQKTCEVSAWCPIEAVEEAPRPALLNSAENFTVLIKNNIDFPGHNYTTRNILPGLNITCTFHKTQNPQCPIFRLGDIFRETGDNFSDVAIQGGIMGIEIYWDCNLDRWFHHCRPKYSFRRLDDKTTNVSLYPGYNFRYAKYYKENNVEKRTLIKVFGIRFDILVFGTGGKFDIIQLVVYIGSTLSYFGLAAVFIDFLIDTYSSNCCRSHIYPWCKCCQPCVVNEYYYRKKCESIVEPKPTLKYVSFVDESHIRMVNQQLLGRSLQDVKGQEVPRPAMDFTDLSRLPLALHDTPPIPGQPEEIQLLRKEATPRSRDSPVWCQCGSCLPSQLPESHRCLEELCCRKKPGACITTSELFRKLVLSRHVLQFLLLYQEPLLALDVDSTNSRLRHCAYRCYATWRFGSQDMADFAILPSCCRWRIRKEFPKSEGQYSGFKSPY
In short: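 Ethidium accumulation read-out: ATP activation of the receptor opens a large pore, and uptake of ethidium bromide dye into the cells is measured by fluorescence.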

[14] = (§2) Clearance in rat blood at 1 mg/kg, iv; format: ADME, organism-based; design: dose 1 mg/kg, route intravenous; conditions: blood
In short: (§3)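 Rat blood clearance was determined after a single iv infusion at 1 mg/kg.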

[15] = Half life in rat blood at 1 mg/kg, iv; format: ADME, organism-based; design: dose 1 mg/kg, route intravenous
[16] = Solubility of the compound in FeSSIF; format: physicochemical
[17] = Protein binding in rat plasma; format: ADME, cell-free; conditions: read-out: PPB (converted)
Rattus norvegicus [18] = experiment: Reversal of FCA-induced hypersensitivity in rat chronic joint pain model at 20 mg/kg, po after 1 to 6 hrs; format: functional, organism-based; design: dose 20 mg/kg
In short: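 Chronic joint pain model in rat. Hypersensitivity was induced by intra-articular FCA, and oral dosing at 20 mg/kg began 13 days post FCA. Response was assessed at 1, 3 and 6 h post-dose. Celecoxib at 30 mg/kg po served as comparator.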

[19] = Drug level in rat chronic joint pain model blood at 20 mg/kg, po after 1 hr; format: ADME, organism-based; design: dose 20 mg/kg, route oral; conditions: read-out: Drug uptake
In short: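 In the rat chronic joint pain model, blood concentrations were measured 1.0 h after a 20 mg/kg oral dose.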

[20] = Ratio of drug level in brain to plasma in rat chronic joint pain model at 20 mg/kg, po after 1 hr; format: ADME, organism-based; design: dose 20 mg/kg, route oral; conditions: brain and plasma, read-out: BBR
MDCK = experiment: Efflux ratio of permeability from apical to basolateral side over basolateral to apical side in MDCK cells expressing MDR; format: ADME, cell-based, Canis lupus familiaris; conditions: dog
P2X purinoceptor 7 [21] = target: T2, P2X purinoceptor 7 (Rattus norvegicus, UniProt Q64663); experiment: Antagonist activity at rat recombinant P2X7 receptor; format: functional
T2 sequence (Q64663 whole entry): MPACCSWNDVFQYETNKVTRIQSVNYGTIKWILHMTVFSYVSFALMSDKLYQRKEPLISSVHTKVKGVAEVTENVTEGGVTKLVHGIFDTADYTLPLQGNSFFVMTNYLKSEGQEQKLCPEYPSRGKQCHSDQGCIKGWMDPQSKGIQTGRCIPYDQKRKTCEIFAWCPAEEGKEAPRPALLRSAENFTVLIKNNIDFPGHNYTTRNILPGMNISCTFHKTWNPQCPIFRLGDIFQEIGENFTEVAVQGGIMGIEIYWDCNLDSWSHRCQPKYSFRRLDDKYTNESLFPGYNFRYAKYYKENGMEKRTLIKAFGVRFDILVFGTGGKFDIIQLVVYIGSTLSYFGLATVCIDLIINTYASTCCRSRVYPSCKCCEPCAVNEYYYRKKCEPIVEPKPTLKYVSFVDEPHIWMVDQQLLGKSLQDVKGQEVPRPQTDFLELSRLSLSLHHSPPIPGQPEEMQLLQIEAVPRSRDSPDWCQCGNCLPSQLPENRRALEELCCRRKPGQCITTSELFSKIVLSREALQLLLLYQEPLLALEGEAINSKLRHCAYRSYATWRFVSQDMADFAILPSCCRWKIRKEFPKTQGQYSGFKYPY

[22] = Metabolic stability in rat liver microsomes assessed as intrinsic clearance measured per gram of tissue; format: ADME, Microsome
Rattus norvegicus [23] = experiment: as §2; format: ADME, organism-based; design: dose 1 mg/kg, route intravenous; conditions: in vivo; in short: as §3
[24] = Lipophilicity, log D of the compound at pH 7.4; format: physicochemical; conditions: buffer
[25] = Clearance in rat at 3 mg/kg, po; format: ADME, organism-based; design: dose 3 mg/kg, route oral; conditions: in vivo
[26] = Half life in rat at 3 mg/kg, po; format: ADME, organism-based; design: dose 3 mg/kg, route oral; conditions: in vivo
[27] = Cmax in rat at 3 mg/kg, po; format: ADME, organism-based; design: dose 3 mg/kg, route oral; conditions: in vivo

Compound: CN1C(=O)COC[C@H]1C(=O)NCc1cccc(C(F)(F)F)c1Cl
pIC50 (P2X purinoceptor 7 [13]): 8.40

Compound: CN1C(=O)N(CCN2CCOCC2)C[C@H]1C(=O)NCc1cccc(C(F)(F)F)c1Cl
pIC50 (P2X purinoceptor 7 [13]): 7.60 | Ratio (MDCK): 11.9

Compound: CN1C(=O)C(F)(F)C[C@H]1C(=O)NCc1cccc(C(F)(F)F)c1Cl
pIC50 (P2X purinoceptor 7 [13]): 8.40

Compound: Cc1cc(N2C[C@@H](C(=O)NCc3cccc(C(F)(F)F)c3Cl)N(C)C2=O)ccn1
pIC50 (P2X purinoceptor 7 [13]): 8.00 | Ratio (MDCK): 1.9

Compound: Cc1cccc(N2C[C@@H](C(=O)NCc3cccc(C(F)(F)F)c3Cl)N(C)C2=O)n1
pIC50 (P2X purinoceptor 7 [13]): 7.10

Compound: Cc1ncccc1N1C[C@@H](C(=O)NCc2cccc(C(F)(F)F)c2Cl)N(C)C1=O
pIC50 (P2X purinoceptor 7 [13]): 8.30 | Ratio (MDCK): 4.4

Compound: CN1C(=O)N(c2nccn2C)C[C@H]1C(=O)NCc1cccc(C(F)(F)F)c1Cl
pIC50 (P2X purinoceptor 7 [13]): 8.40 | Ratio (MDCK): 5.3

Compound: CN1CCC(N2C[C@@H](C(=O)NCc3cccc(C(F)(F)F)c3Cl)N(C)C2=O)CC1
pIC50 (P2X purinoceptor 7 [13]): 7.50 | Ratio (MDCK): 3.2

Compound: CN1C(=O)C(C)(C)C[C@H]1C(=O)NCc1cccc(C(F)(F)F)c1Cl
pIC50 (P2X purinoceptor 7 [13]): 7.60

Compound: CN1C(=O)N(c2cn(C)cn2)C[C@H]1C(=O)NCc1cccc(C(F)(F)F)c1Cl
pIC50 (P2X purinoceptor 7 [13]): 8.60

Further lines, with some results ahead:

clearance [1]: 6 mL/min/kg | Vd [2]: 1.3 L/kg | half-life [3]: 2.8 h | bioavailability [4]: 100% | clearance [5]: 2 mL/min/kg | Vd [6]: 0.8 L/kg | half-life [7]: 5.7 h | bioavailability [8]: 100% | clearance [9]: 7 mL/min/kg | Vd [10]: 1.2 L/kg | half-life [11]: 2.9 h | bioavailability [12]: 99% | pIC50 (P2X purinoceptor 7 [13]): 8.00 | clearance [14]: 6 mL/min/kg | half-life [15]: 2.8 h | solubility [16]: 780 µg/mL (≈ 2580 µM) | fraction unbound [17]: 0.35 | concentration at 1 h [19]: 56.4 µM | Kp at 1 h [20]: 0.3
Compound: CN1C(=O)NC[C@H]1C(=O)NCc1ccc(Cl)cc1Cl
Activity (Rattus norvegicus [18]): Active

pIC50 (P2X purinoceptor 7 [13]): 7.60
Compound: CN1C(=O)NC[C@H]1C(=O)NCc1cccc(Cl)c1Cl

pIC50 (P2X purinoceptor 7 [13]): 8.40 | Ratio (MDCK): 2.1
Compound: CN1C(=O)NC[C@H]1C(=O)NCc1cccc(C(F)(F)F)c1Cl

clearance [1]: 9 mL/min/kg | Vd [2]: 1 L/kg | half-life [3]: 1.5 h | clearance [5]: 14 mL/min/kg | Vd [6]: 0.9 L/kg | half-life [7]: 0.7 h | bioavailability [8]: 69% | clearance [9]: 17 mL/min/kg | Vd [10]: 1.1 L/kg | half-life [11]: 0.9 h | bioavailability [12]: 57% | pIC50 (P2X purinoceptor 7 [21]): 6.60
Compound: CN1C(=O)CC[C@H]1C(=O)NCc1cccc(C(F)(F)F)c1Cl [GSK1482160]

pIC50 (P2X purinoceptor 7 [13]): 8.70 | CLint scaled [22]: < 0.5 mL/min/g | clearance (Rattus norvegicus [23]): 30 mL/min/kg | half-life [15]: 0.6 h
Compound: CN1C[C@@H](C(=O)NCc2ccc(Cl)cc2Cl)N(C)C1=O

pIC50 (P2X purinoceptor 7 [13]): 8.00 | Ratio (MDCK): 4.9 | concentration at 1 h [19]: 16.8 µM | Kp at 1 h [20]: < 0.1 | pIC50 (P2X purinoceptor 7 [21]): 7.20 | logD [24]: 2.2 | CL/F [25]: 17 mL/min/kg | half-life [26]: 2.3 h | Cmax [27]: 1070 ng/mL
Compound: Cc1ncccc1N1C[C@@H](C(=O)NCc2ccc(Cl)cc2Cl)N(C)C1=O
Activity (Rattus norvegicus [18]): inactive

pIC50 (P2X purinoceptor 7 [13]): 8.00 | clearance [14]: 49 mL/min/kg | half-life [15]: 0.4 h
Compound: CN1C[C@@H](C(=O)NCc2cccc(Cl)c2Cl)N(C)C1=O

pIC50 (P2X purinoceptor 7 [13]): 7.80
Compound: CN1C(=O)OC[C@H]1C(=O)NCc1cccc(C(F)(F)F)c1Cl

— ChEMBL document CHEMBL1268987, “Identification of 2-oxo-N-(phenylmethyl)-4-imidazolidinecarboxamide antagonists of the P2X(7) receptor” (Bioorg Med Chem Lett, 2010)
